DAGLB inhibitor: DAGLB lipase inhibitors, primary screen, biochemical, fluorescence, HTS. inhibition, % at 5.17 µM. Diacylglycerol lipase-beta (Homo sapiens), Q8NCG7. HEK293T DAGLB membrane lysate, EnzChek fluorogenic substrate. AID 504411, 2011. 0.059% of 340,000 active; in the data active = inhibition above about 34%;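 note: 0% = enzyme with vehicle and 100% = wells lacking enzyme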
TAAR1 ag: human TAAR1 agonists, primary screen, Fluo-8 calcium fluorescence, CHO RD-HGA16 cells | vehicle wells 0%, saturating PEA agonist 100% | 0.99% of 360,000 active | Trace amine-associated receptor 1 (Homo sapiens), Q96RJ0 | activation, % at 3 µM | AID 624467, 2012;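 active = activation above the mean activation of all test compounds in the run plus 3 SD, cut at about 38% in these data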
Target sequence (Q96RJ0 whole entry, looked up): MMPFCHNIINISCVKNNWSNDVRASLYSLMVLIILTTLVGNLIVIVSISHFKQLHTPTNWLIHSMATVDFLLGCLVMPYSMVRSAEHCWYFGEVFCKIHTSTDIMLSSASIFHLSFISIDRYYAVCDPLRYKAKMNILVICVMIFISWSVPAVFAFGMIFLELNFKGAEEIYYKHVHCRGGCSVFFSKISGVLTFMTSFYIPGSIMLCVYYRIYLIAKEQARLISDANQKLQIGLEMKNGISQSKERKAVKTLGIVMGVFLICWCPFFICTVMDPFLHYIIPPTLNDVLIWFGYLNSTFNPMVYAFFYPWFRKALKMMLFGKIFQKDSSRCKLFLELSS
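System: CHO-derived RD-HGA16 cells with stable Gα16 and human TAAR1. Times: 17-24 h plating, Fluo-8 75 min 37 °C, 30 min RT. Measured by: calcium-sensitive Fluo-8 signal, excitation 470-495, emission 515-575 nm. Read-out basis: % activation relative to PEA EC100 response. Control set: DMSO and PEA EC100. Repeats: no replicates (n 1).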
MPTP inh: mitochondrial permeability transition pore inhibitors, primary screen, biochemical, isolated mouse mitochondria, absorbance | inhibition, % at 10 µM | 1.4% of 360,000 active | AID 602449, 2012 | Ca2+ swelling absorbance, 30 min;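 active = inhibition of 50% or more, scaled per plate between neutral and stimulator controls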;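 note: 0% = DMSO wells given calcium and 100% = 1 mM EGTA wells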
TAAR1 antagonist: human TAAR1 antagonists, primary screen, Fluo-8 calcium fluorescence, CHO RD-HGA16 cells; AID 624466, 2012; 1.5% of 360,000 active; inhibition, % at 3 µM; antagonist;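 active = inhibition above a per-plate cutoff, the mean inhibition of test compounds on that plate plus 3 SD, cut at about 49% in these data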;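 note: 0% = DMSO plus EC80 beta-PEA response and 100% = DMSO alone without agonist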
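Assay system: RD-HGA16 CHO cells with stable hTAAR1 and Gα16 / Reagent: EC80 β-phenethylamine stimulus / Doses: 3 µM, single point / Timing: dye loading 75 min at 37 °C, then 30 min room temperature / Measured by: Fluo-8 intracellular calcium dye fluorescence, real-time kinetic reads / Controls: vehicle wells and EC80 agonist wells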
GPR7 antagonist: GPR7 receptor antagonists, primary screen, cell-based, fluorescence, single concentration; Neuropeptides B/W receptor type 1 (Homo sapiens), P48145; GPR7-expressing cells, fluorescence antagonist assay; inhibition, % at 4.4 µM; 1.1% of 290,000 active; in the data active = inhibition above about 16%, passing the limit was not always enough;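 note: cells stimulated with the agonist NPW; 0% = agonist with vehicle and 100% = vehicle without agonist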
Target sequence (P48145 whole entry, looked up): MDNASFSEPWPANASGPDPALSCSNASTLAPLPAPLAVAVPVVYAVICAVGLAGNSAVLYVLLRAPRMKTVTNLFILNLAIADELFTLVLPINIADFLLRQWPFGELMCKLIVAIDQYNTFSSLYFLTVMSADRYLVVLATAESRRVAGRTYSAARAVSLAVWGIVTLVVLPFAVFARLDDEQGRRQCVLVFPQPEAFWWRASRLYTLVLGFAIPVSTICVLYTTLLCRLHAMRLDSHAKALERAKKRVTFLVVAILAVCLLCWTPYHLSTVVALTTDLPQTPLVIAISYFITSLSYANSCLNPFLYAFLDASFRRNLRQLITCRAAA
Active calls of the source: *; . = no result given. Sampled rows, rich in hits. Any-hit rate of the full collection: about 4%.

SMILES | DAGLB inhibitor | TAAR1 ag | MPTP inh | TAAR1 antagonist | GPR7 antagonist
CS(=O)(=O)N1CCc2cc(S(=O)(=O)Nc3ccc4c(c3)OCCO4)ccc21 | -3.9 | 9.2 | 11.7 | 16.7 | -4.7
CC(C)Oc1ccc(CN2CCC2(C)C(=O)Nc2cccc(Oc3ccccc3)c2)cc1 (centres undefined) | . | 1.0 | -0.7 | -24.5 | .
O=C(CCCN1C(=O)C(=Cc2ccc3c(c2)OCO3)SC1=S)Nc1ccc(C(=O)O)c(O)c1 | . | -0.8 | 0.2 | -0.9 | .
O=C1N=c2ccccc2=C1c1sc(=S)n(NC(=O)c2cccc(O)c2)c1O | 2.8 | 18.0 | 5.0 | 50.8* | -2.2
CC1(C(=O)NCc2cccs2)CCN1C(=O)Cc1cccc2ccccc12 (centres undefined) | . | 1.4 | 1.4 | -8.2 | .
CCCCNC(=O)C[C@@H]1C[C@@]2(C(=O)OCC)CCCC=C2N(CCC2=CCCCC2)C1=O | . | -2.3 | 1.6 | -36.0 | .
CN(c1ccccc1)S(=O)(=O)c1ccc(C(=O)N2CCc3ccccc3C2)cc1 | 0.5 | 12.4 | 1.9 | 28.1 | 20.5*
COc1ccc(-c2cc(C3CCN(c4cc(Cl)nc(N)n4)CC3)[nH]n2)cc1 | 0.1 | 42.7* | 31.1 | 30.7 | 7.2
CCCCNc1c(-c2ccc(SC(C)CC)c(OC)c2)nc2ccc(C)cn12 (centres undefined) | -7.1 | 9.1 | 16.0 | 86.8* | .
COc1cccc(NC(=O)c2oc3ccc(S(=O)(=O)N4CCOCC4)cc3c2C)c1 | -1.6 | 18.9 | -3.7 | 52.1* | -20.1
CC(C)(C)OC(=O)NCCCCCNC(=O)c1[nH]cnc1C(=O)N[C@@H](Cc1ccccc1)C(=O)OCc1ccccc1 | -4.6 | 12.6 | 1.0 | 54.3* | -23.3
COC(=O)C1=C(C)N(Cc2cccc(C(F)(F)F)c2)C(=NCc2cc(OC)c(OC)c(OC)c2)NC1c1ccc(Cl)cc1 (centres undefined) | . | 31.0 | . | 34.8 | .
C=CCC[C@H](Cc1ccc(F)cc1)C(=O)OC[C@@H](C)NC(=O)[C@@H](CC=C)CC(=O)N[C@H](CO)Cc1ccccc1 | -5.7 | 16.5 | 0.9 | 51.4* | .
O=C(COC(=O)c1cc(=O)[nH]c2ccccc12)Nc1nc(-c2ccccc2)cs1 | 2.9 | 6.9 | 6.8 | 49.6* | -12.3
Nc1ccc2nc3c(=O)n(CCc4ccccc4)c(=O)[nH]c3nc2c1 | . | 56.3* | 2.5 | 24.2 | 7.3
COc1cc(NC(=O)[C@H]2CCCN2S(=O)(=O)c2cccc3cccnc23)cc(OC)c1OC | -2.8 | 5.4 | 0.5 | -4.9 | .
C/C=C/C=C/C(=O)c1cc(C)c(OC(=O)CNC(=O)OC(C)(C)C)c(C)c1O | . | 2.7 | . | 31.1 | .
COc1ccc(-c2csc(NC(=O)CS(=O)(=O)c3ccccc3)n2)c(OC)c1 | 4.2 | 3.5 | -0.2 | -8.5 | .
Cc1nn(-c2ccccc2)c(C)c1NC(=O)COC(=O)c1cc(Br)ccc1O | -2.2 | 18.1 | 1.8 | 61.1* | .
Nc1[nH]c(C(=O)c2ccccc2)c(-c2ccc3ccccc3c2)c1C(=O)NC1CC1 | . | 10.7 | . | 27.7 | .
O=C1C(=Cc2cccc(Cl)c2)Cc2ccccc21 | . | 3.1 | 0.7 | -9.6 | .
Cc1ccc(NC(=O)NNC(=O)COc2ccc([N+](=O)[O-])cc2)cc1C | 2.0 | 4.0 | 1.3 | -16.9 | 9.7
COc1ccc(CN(C)C(=O)C(CCSC)NS(=O)(=O)c2ccc3c(c2)OCCO3)c(OC)c1OC (centres undefined) | 0.5 | 11.7 | -0.1 | 55.9* | .
COc1ccc(-c2cc(C(=O)NNC(=O)c3csc(N4CCOCC4)n3)c3ccccc3n2)cc1OC | 3.1 | 13.9 | -1.8 | 57.9* | .
Oc1ccccc1Nc1nc(NCc2ccccc2)c2ccccc2n1 | -0.5 | 12.9 | 11.0 | 12.8 | -0.6
SMILES | DAGLB inhibitor | TAAR1 ag | MPTP inh | TAAR1 antagonist | GPR7 antagonist
Cc1ccc2oc(C(=O)N(C)Cc3ccc(C)o3)c(C)c2c1 | -11.8 | -0.5 | -3.4 | -35.4 | 1.4
CCCN(CC(=O)Nc1ccccc1OC)C(=O)c1ccc2[nH]c3c(c2c1)CC(C)CC3 (centres undefined) | -9.9 | 15.4 | -0.8 | 51.4* | .
CC(=O)Nc1nnc([N+](=O)[O-])s1 | -3.6 | 1.6 | -1.3 | 3.3 | .
NC(=O)c1ncn([C@@H]2O[C@H](C(=O)N[C@H](Cc3c[nH]c4ccccc34)C(=O)N3CCN(C(=O)N4CCCCC4)CC3)[C@@H](O)[C@H]2O)n1 | . | 3.6 | . | -19.7 | .
Cc1ccc(S(=O)(=O)N2CCN(C(=O)c3cc(-c4cccs4)nn3-c3ccccc3)CC2)cc1 | -3.2 | 2.7 | -1.2 | 0.4 | .
O=C(/C=C/c1ccccc1)c1cc(Br)ccc(=O)c1O | 25.1 | 41.4* | -10.3 | 54.1* | -5.4
Cc1ccc(-c2nc3cc(NC(=O)C(C)C)ccc3o2)cc1 | -2.9 | 3.2 | -2.7 | -1.8 | 12.0
Cc1cc(-c2nnc(SCC(=O)Nc3ccccc3C(F)(F)F)o2)c(C)n1-c1ccccc1 | -28.1 | 42.0* | -1.7 | 11.5 | 4.8
CCOC(=O)C1C(=O)CC(C)(O)C(C(=O)OCC)C1/C=C/c1ccccc1 (centres undefined) | -4.2 | 8.9 | -0.7 | 56.4* | 3.2
Nc1ncnc(N)c1NC(=O)c1ccc(OCc2ccccc2)cc1 | -4.5 | 2.1 | -0.7 | -11.8 | .
CC(Oc1ccc2c(c1)c1ccnc3c4ccccc4c(=O)n2c13)C(=O)NCCN1CCOCC1 (centres undefined) | -1.0 | 2.9 | 0.9 | -0.6 | -11.7
Cc1ccc(NC(=O)CN(C)CC(=O)Nc2cccc(F)c2)cc1S(=O)(=O)N1CCCCCC1 | -3.3 | 7.8 | 20.0 | 50.2* | 1.2
COc1ccc(N(CC(=O)Nc2ccc3c(c2)OCO3)S(=O)(=O)c2ccccc2)cc1OC | -2.9 | 4.5 | 2.5 | 0.0 | -20.5
C=C1C(=O)C=C2CN(C(=O)c3ccccc3)[C@@](Cc3ccc(F)cc3)(C(=O)OC)[C@@H]12 | 4.5 | . | -0.2 | . | 85.4*
CC1=CSC2=NS(=O)(=O)CCN12 | -1.0 | -1.4 | 0.8 | -15.5 | -6.4
CSC(=Nc1ccccc1)N=C(SCc1ccccc1)N(C)C | 1.4 | 10.0 | 23.7 | 76.6* | .
Cc1cc(NCCc2ccccc2F)n2ncnc2n1 | 1.0 | 37.6* | -0.5 | 8.5 | 4.6
COc1ccc(NC(=O)C2(C)Cc3c(-c4cccc(NC(C)=O)c4)ccnc3O2)cn1 (centres undefined) | . | -0.3 | -0.4 | -18.6 | .
